Test results as given in ChEMBL document CHEMBL4706681, “New 2-Pyrazoline and Hydrazone Derivatives as Potent and Selective Monoamine Oxidase A Inhibitors” (J Med Chem, 2021).
Each block holds one molecule with its values, some of them ahead of it. Active and inactive are the calls of the source. No cut-off for these calls is given here.

Assays:
[1] = Selectivity index, ratio of Ki for inhibition of recombinant human MAO-A to Ki for inhibition of recombinant human MAO-B using p-tyramine as substrate
[2] = Ex vivo inhibition of MAOA in CD1 mouse brain homogenates assessed as 5-HT levels at 30 mg/kg, po administered as single acute dose via gavage and measured after 1 hr by ELISA kit method (reference value: 0.80 +/- 0.006 ug/g); format: functional
[3] = Ex vivo inhibition of MAOA in CD1 mouse brain homogenates assessed as MAOA level at 30 mg/kg, po administered as single acute dose via gavage and measured after 1 hr by monoamine oxidase assay (reference value: 0.40 +/- 0.012 nmol/min/mg); format: functional
[4] = Ex vivo inhibition of MAOA in CD1 mouse brain homogenates assessed as dopamine levels at 30 mg/kg, po administered as single acute dose via gavage and measured after 1 hr by ELISA kit method (reference value: 7.08 +/- 0.58 ug/g); format: functional
[5] = system: Mus musculus; assay: Antidepressant-like activity in CD1 mouse assessed as reduction in immobility time at 30 mg/kg, po administered via gavage as single dose measured after 1 hr by Porsolt-forced swim test; format: functional, organism-based
[6] = Ex vivo inhibition of MAOA in CD1 mouse brain homogenates assessed as assessed as inhibition of 5-HT deamination by measuring 5-HIAA metabolite levels at 30 mg/kg, po administered as single acute dose via gavage and measured after 1 hr by HPLC analysis (reference value: 0.28 +/- 0.011 ug/g); format: functional
[7] = Ex vivo inhibition of MAOA in CD1 mouse brain homogenates assessed as inhibition of 5-HT deamination by measuring 5-HIAA metabolite levels by using at 30 mg/kg, po administered as subchronic dose via gavage for 7 days and measured 1 hr post last dose by HPLC analysis (reference value: 0.18 +/- 0.01 ug/g); format: functional; details: time 7 day
[8] = target: T1, Amine oxidase [flavin-containing] A (Homo sapiens, UniProt P21397); assay: Inhibition of recombinant human MAO-A expressed in baculovirus infected BTI insect cells using p-tyramine as substrate incubated for 30 mins by Amplex red reagent based fluorescence analysis
T1 sequence (P21397 whole entry): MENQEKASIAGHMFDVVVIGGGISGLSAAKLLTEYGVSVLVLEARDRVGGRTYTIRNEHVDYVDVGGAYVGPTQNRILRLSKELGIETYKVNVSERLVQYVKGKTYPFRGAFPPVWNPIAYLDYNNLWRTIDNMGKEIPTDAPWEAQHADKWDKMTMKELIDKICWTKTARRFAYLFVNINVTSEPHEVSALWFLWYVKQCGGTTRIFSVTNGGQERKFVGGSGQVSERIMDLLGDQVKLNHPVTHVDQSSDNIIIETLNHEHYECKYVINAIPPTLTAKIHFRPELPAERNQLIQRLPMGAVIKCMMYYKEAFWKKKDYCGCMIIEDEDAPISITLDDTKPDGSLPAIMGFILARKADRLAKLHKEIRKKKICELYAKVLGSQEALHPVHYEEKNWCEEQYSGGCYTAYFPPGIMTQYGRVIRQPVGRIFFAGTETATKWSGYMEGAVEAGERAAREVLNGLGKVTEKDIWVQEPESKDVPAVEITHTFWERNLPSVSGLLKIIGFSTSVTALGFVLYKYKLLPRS

[9] = system: Mus musculus; assay: Antidepressant-like activity in CD1 mouse assessed as maximum efficacy at 20 mg/kg, po administered as subchronic dose gavage for 7 days and measured 1 h post last dose by Porsolt-forced swim test; format: functional, organism-based; details: time 7.0 day
Method in brief: (§1)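 Male albino CD-1 mice (20–25 g), 12 h light/dark, food and water ad libitum. Dosed by oral gavage once daily for 7 days in 200 μL 0.5% CMC; vehicle-only controls. […] Forced swim test run 1 h after the last dose. Immobility scored every 60 s over 6 min; n = 8–12.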

[10] = system: Mus musculus; assay: Antidepressant-like activity in CD1 mouse assessed as reduction in immobility time at 30 mg/kg, po administered via gavage for 7 days and measured 1 h post last dose by Porsolt-forced swim test; format: functional, organism-based; details: time 7.0 day; method in brief: as §1
[11] = Effect on locomotor activity in CD1 mouse assessed as total distance traveled at 30 mg/kg, po administered via gavage for 7 days by open field test; format: ADME, organism-based; details: in vivo, 168 h, time 7 day
Method in brief: (§2)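 Each mouse placed in the centre of a 50 × 50 × 30 cm black box and video-tracked; total distance travelled over 5 min; n = 8–10.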

[12] = Ex vivo inhibition of MAOA in CD1 mouse brain homogenates assessed as MAOA level at 30 mg/kg, po administered as subchronic dose via gavage for 7 days and measured 1 hr post last dose by monoamine oxidase assay (reference value: 0.40 +/- 0.005 nmol/min/mg); format: functional; details: time 7 day
[13] = Ex vivo inhibition of MAOA in CD1 mouse brain homogenates assessed as inhibition of dopamine deamination by measuring DOPAC metabolite levels at 20 mg/kg, po administered as single acute dose via gavage and measured after 1 hr by HPLC analysis (reference value: 1.22 +/- 0.2 ug/g); format: functional
[14] = system: Mus musculus; assay: Antidepressant-like activity in CD1 mouse assessed as reduction in immobility time at 10 mg/kg, po administered as subchronic dose via gavage for 7 days and measured 1 h post last dose by Porsolt-forced swim test; format: functional, organism-based; details: time 7.0 day; method in brief: as §1
[15] = Ex vivo inhibition of MAOA in CD1 mouse brain homogenates assessed as inhibition of 5-HT deamination by measuring 5-HIAA metabolite levels at 20 mg/kg, po administered as single acute dose via gavage and measured after 1 hr by HPLC analysis (reference value: 0.28 +/- 0.011 ug/g); format: functional
[16] = Effect on locomotor activity in CD1 mouse assessed as total distance traveled at 20 mg/kg, po administered via gavage for 7 days by open field test; format: ADME, organism-based; details: in vivo, 168 h, time 7 day; method in brief: as §2
[17] = Ex vivo inhibition of MAOA in CD1 mouse brain homogenates assessed as MAOA level at 20 mg/kg, po administered administered as single acute dose via gavage and measured after 1 hr by monoamine oxidase assay (reference value: 0.40 +/- 0.012 nmol/min/mg); format: functional
[18] = Ex vivo inhibition of MAOA in CD1 mouse brain homogenates assessed as dopamine levels at 20 mg/kg, po administered as single acute dose via gavage and measured after 1 hr by ELISA kit method (reference value: 7.08 +/- 0.58 ug/g); format: functional
[19] = Ex vivo inhibition of MAOA in CD1 mouse brain homogenates assessed as MAOA level at 20 mg/kg, po administered as subchronic dose via gavage for 7 days and measured 1 hr post last dose by monoamine oxidase assay (reference value: 0.40 +/- 0.005 nmol/min/mg); format: functional; details: time 7 day

Ratio Ki [1]: 1.37 10^-5No_unit
Ki [8]: 9 nM
SMILES: COc1ccc(C2=NN(C(=O)Cn3c(=O)oc4ccc(C)cc43)C(c3cccc(OC)c3OC)C2)cc1 (centres undefined)
Activity [2]: 1.1 µg/g
Activity [3]: 0.23 nmol/min/mg
Activity [4]: 7.13 µg/g
Activity [5]: Active
Activity [6]: 0.35 µg/g
Activity [7]: 0.3 µg/g
Activity [9]: inactive
Activity [10]: Active
Activity [11]: Non-Toxic
Activity [12]: 0.21 nmol/min/mg

SMILES: O=C(NCCN1CCOCC1)c1ccc(Cl)cc1 [MOCLOBEMIDE]
Activity [13]: 1.24 µg/g
Activity [14]: Active
Activity [15]: 0.32 µg/g
Activity [16]: Non-Toxic
Activity [17]: 0.35 nmol/min/mg
Activity [18]: 7.1 µg/g
Activity [19]: 0.33 nmol/min/mg
